Activity calls are given as the source filed them. The rule behind the calls is not given here.
Columns and labels:
[1] = AUC in rat at 1 mg/kg, iv; assay type: ADME, organism-based; conditions: in vivo
[2] = Clearance in rat at 1 mg/kg, iv; assay type: ADME, organism-based; conditions: in vivo
[3] = Volume of distribution at steady state in rat at 1 mg/kg, iv; assay type: ADME, organism-based; conditions: in vivo, read-out: Vdss
[4] = AUC in rat at 3 mg/kg, po; assay type: ADME, organism-based; conditions: in vivo
[5] = Half life in rat at 3 mg/kg, po; assay type: ADME, organism-based; conditions: in vivo
[6] = Tmax in rat at 3 mg/kg, po; assay type: ADME, organism-based; conditions: in vivo
[7] = Cmax in rat at 3 mg/kg, po; assay type: ADME, organism-based; design: dose 3 mg/kg, route oral; conditions: in vivo
[8] = Oral bioavailability in rat at 3 mg/kg; assay type: ADME, organism-based; conditions: in vivo
Syrian golden hamster [9] = experiment: Reduction in LDL level in high fat and high cholesterol diet fed Syrian golden hamster at 30 mg/kg, po qd for 14 days; assay type: functional; conditions: Mesocricetus auratus, 336 h
In short: (§1)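 Groups of Syrian golden hamsters (n = 6) kept on a high fat, high cholesterol diet for 14 days, dosed orally at 30 mg/kg once daily. Plasma HDL and LDL compared against untreated HFHC controls; mean with standard errors.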

Syrian golden hamster [10] = experiment: Increase in HDL level in high fat and high cholesterol diet fed Syrian golden hamster at 30 mg/kg, po qd for 14 days; assay type: functional, Mesocricetus auratus; in short: as §1
Rattus norvegicus = experiment: Prevention of atypical antipsychotic quetiapine associated weight gain in Wistar rat at 10 mg/kg, po for 14 days; assay type: functional, organism-based
In short: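 Prophylactic protocol in lean female Wistar rats (n = 9−10 per group). A dose response of test compound was given orally together with quetiapine at a fixed 10 mg/kg, concurrently for 14 days.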

[11] = target: T1, Glucocorticoid receptor (Homo sapiens) (UniProt P04150); experiment: Displacement of [3H]-dexamethasone from human glucocorticoid receptor expressed in HEK293 cells at 10 uM by scintillation counting based radioligand competition binding assay; assay type: cell-based
T1 sequence (whole entry): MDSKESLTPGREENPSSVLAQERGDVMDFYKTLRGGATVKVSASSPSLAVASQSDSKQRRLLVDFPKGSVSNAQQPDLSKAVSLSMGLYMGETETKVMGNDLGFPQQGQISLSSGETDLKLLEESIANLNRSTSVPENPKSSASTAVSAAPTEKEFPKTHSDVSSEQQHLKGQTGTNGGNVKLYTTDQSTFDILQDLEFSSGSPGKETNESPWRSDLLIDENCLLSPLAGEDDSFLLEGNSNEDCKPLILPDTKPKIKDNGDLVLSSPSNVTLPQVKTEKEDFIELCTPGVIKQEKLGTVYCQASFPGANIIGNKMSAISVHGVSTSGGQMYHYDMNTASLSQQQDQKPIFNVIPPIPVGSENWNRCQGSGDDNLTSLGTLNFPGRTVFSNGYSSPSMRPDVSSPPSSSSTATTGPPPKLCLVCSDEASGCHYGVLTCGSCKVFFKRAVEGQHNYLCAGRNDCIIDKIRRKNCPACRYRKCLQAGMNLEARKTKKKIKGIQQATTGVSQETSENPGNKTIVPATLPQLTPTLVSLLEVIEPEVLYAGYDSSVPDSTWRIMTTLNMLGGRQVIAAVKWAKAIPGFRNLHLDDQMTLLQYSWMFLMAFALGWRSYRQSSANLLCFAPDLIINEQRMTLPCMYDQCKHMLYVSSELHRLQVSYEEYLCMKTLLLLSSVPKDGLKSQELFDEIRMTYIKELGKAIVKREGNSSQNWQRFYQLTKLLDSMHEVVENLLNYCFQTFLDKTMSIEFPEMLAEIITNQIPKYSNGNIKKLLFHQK
In short: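 Competition binding with 0.3 nM [3H]-dexamethasone and 20 μg 293-GR lysate per well; nonspecific binding defined with 0.5 μM dexamethasone. Incubated overnight at 4 °C, free ligand removed with charcoal–dextran, then scintillation counting. Percent inhibition at 10 μM was calculated.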

Row | AUC [1] [ng·h/mL] | clearance [2] [mL/min/kg] | Vd [3] [L/kg] | AUC [4] [ng·h/mL] | half-life [5] [h] | Tmax [6] [h] | Cmax [7] [ng/mL] | bioavailability [8] [%] | Activity [11] | Structure (SMILES) | inhibition in vivo at 30 mg/kg (Syrian golden hamster [9]) [%] | Activity (Syrian golden hamster [10]) [%] | inhibition (Rattus norvegicus)
1 | 315 | 58.2 | 13.8 | 488 | 3.31 | 4 | 63.3 | 51.9 | – | COc1cc(F)ccc1-c1c(CN(C)Cc2ccccc2)[nH]c2c(NS(C)(=O)=O)cc(C(C)C)cc12 | 74 | 73 | Active
2 | – | – | – | – | – | – | – | – | inactive | COc1cc(F)ccc1-c1c(CN(C)Cc2ccccc2)[nH]c2c(N)cc(F)cc12 | – | – | –

From ChEMBL document CHEMBL3603837, “Indole Glucocorticoid Receptor Antagonists Active in a Model of Dyslipidemia Act via a Unique Association with an Agonist Binding Site” (J Med Chem, 2015)
